FN deposition inh – fibronectin deposition inhibition; 350,000 tested, 0.086% active; AH1F fibroblasts, Alexa488-fibronectin deposition fluorescence, overnight; inhibition, % at 12.6 µM;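 active = mean inhibition across replicates of 30% or more, regardless of how many single replicates reach that level; inconclusive = mean under 30% yet at least half of replicates reach 30%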;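 also: positive control wells lacked labelled fibronectin entirely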
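Assay system: AH1F fibroblasts / Quantity: 10000 cells per well / Medium: DMEM plus 2% serum, read in PBS / Reagent: labelled fibronectin 24 nM / Dosing: single dose, pinned / Times: 1 h cell attachment, overnight exposure to compound and label / Signal: fluorescence, ex 485 nm, em 525 nm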
CaV13 ICDI inh – Disruptors of the CACNA1D IQ motif to Ca2+-dependent inactivation inhibitor domain association, primary screening, Förster resonance energy transfer in intact living …. HEK cells, CFP/YFP FRET ICDI-IQ, plate reader, 10 min; percent FRET-ratio fall versus neutral wells. inhibition, % at 12.3 µM. 340,000 tested, 0.098% active. AID 743397;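 active = mean replicate inhibition of at least 30% and at least 1% of replicates passing that level; inconclusive = only one of the two criteria is met; inactive = neither criterion is met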;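 also: 0% = median of the neutral control wells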
CASP6 VEID inh – blocks human caspase-6 cleavage activity; P55212; inhibition, % at 12.5 µM; purified caspase-6, Z-VEID-R110 cleavage fluorescence; 350,000 tested, 0.53% active;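 active = mean inhibition across replicates at least about 35%, with every replicate also reaching that limit, limit read from the data; inconclusive = only one of the two criteria met; inactive = neither criterion met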;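 also: 0% = median of neutral control wells and 100% = no fluorescence left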
Target sequence (P55212 24-179 limits assumed): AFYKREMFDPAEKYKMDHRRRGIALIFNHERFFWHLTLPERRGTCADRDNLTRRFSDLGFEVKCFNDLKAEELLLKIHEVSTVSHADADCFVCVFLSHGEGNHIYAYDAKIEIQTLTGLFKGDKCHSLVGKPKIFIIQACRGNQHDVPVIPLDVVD
Target sequence (P55212 194-293 limits assumed): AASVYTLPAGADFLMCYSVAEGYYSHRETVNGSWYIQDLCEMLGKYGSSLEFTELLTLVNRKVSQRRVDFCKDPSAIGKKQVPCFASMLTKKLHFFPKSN
DENV2 CPE – inhibitors of DENV2 cytopathic effect | DENV2-infected cells, cytopathic effect rescue, plate reader | CPE inhibition, % at 9.99 µM | 350,000 tested, 1.7% active; in the data active = CPE inhibition above about 20%, passing the limit was not always enough; inconclusive = no clear call, values can overlap the other calls; tested in BHK-21 cells;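 also: 0% = median of neutral control wells and 100% = median of positive control wells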
XiGFP reactiv – reactivates the inactive X chromosome in mouse fibroblasts | XiGFP mouse fibroblasts, % GFP-positive cells imaging, 3 d; cells co-treated with 5-aza-dC sensitizer; scaled so ellipticine positive control = 100% | activation, % at 7.58 µM | 360,000 tested, 0.055% active | AID 743238;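 active = mean normalized replicate activation at least 10% and every replicate at or above 10%; inconclusive = only one of the two criteria met; inactive = mean below 10% and not all replicates reach 10%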;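 also: 0% = median of on-plate neutral control wells and 100% = ellipticine 6 µM median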
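Material: XiGFP fibroblasts, SV40-immortalized; Buffer or medium: DMEM containing 5-aza-dC; Compound dosing: single point; Times: 3 days compound exposure.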
* marks the source's active call; other numbers are inactive results; ? = inconclusive; / = not tested or not shown; ! = a repeat was not active. Only some compounds are listed: those with a hit (about 2% of all), similar ones and a draw of the others.

SMILES	FN deposition inh	CaV13 ICDI inh	CASP6 VEID inh	DENV2 CPE	XiGFP reactiv
C[C@@H]1CCCCO[C@@H](CN(C)C(=O)Cc2ccccc2)[C@@H](C)CN([C@H](C)CO)C(=O)c2cc(NS(=O)(=O)c3cn(C)cn3)ccc2O1	/	/	-1	-1	0
CCc1ccc2cccc3c2c1N=CN3C	10	-4	61*	-2	0
CN(c1ccccc1)c1nc(-n2ccnc2)nc(-n2ccnc2)n1	44*	-5	/	/	/
CC(=O)N1c2ccccc2[C@H](C)[C@H]1C	-2	-5	-3	70*	0
COc1ccc2c3c([nH]c2c1)[C@@H](CO)N(C(=O)C1CC1)CC31CN(C(=O)NC(C)C)C1	/	/	-1	3	0
C/C=C/c1ccc2c(c1)[C@H]1[C@H](CCN1S(=O)(=O)c1cccc(F)c1)[C@@H](CO)N2	1	/	3	-7	0
C[C@H](CO)N1C[C@H](C)[C@@H](CN(C)Cc2cncnc2)Oc2cc(C#C[C@@H](C)O)ccc2S1(=O)=O	-13	/	/	-4	0
CN1c2ccc(-c3ccc(C#N)cc3)cc2[C@@H]2[C@@H](CCN2C(=O)Nc2ccccc2F)[C@@H]1CO	-1	/	-2	42*	0
C[C@H]1CN([C@@H](C)CO)C(=O)Cc2cc(NS(C)(=O)=O)ccc2O[C@@H]1CN(C)S(=O)(=O)c1ccc(F)cc1	/	/	0	-14	0
CS(=O)(=O)N1CC(=O)N2[C@H](C1)[C@@H](c1ccc(C#CCc3ccccc3)cc1)[C@@H]2CO	/	/	1	14	0
C[C@H](CO)N1C[C@H](C)[C@@H](CN(C)C(=O)c2ccncc2)Oc2ncc(-c3ccc(F)cc3)cc2C1=O	/	/	/	/	-1
Cc1cccc(S(=O)(=O)N(C)C[C@H]2OCc3cn(nn3)CCCC(=O)N([C@@H](C)CO)C[C@@H]2C)c1	-2	-3	1	47*!	1
CCN(C[C@H]1[C@@H](c2ccc(-c3ccccc3F)cc2)[C@@H](CO)N1C(C)=O)C(C)=O	-6	/	-3	5	0
COc1cc(/C=C/C(=O)c2ccc([N+](=O)[O-])o2)ccc1O	-8	-3	9	5	21*
O=C(O)c1c2c(nc3ccc(S(=O)(=O)N4CCC(C(=O)NCc5ccccc5)CC4)cc13)CCCC2	-2	-6	19	0	0
C[C@H](O)C#Cc1ccc2c(c1)O[C@H](CN(C)C(=O)CN(C)C)[C@H](C)CN([C@H](C)CO)S2(=O)=O	/	/	2	42*	-1
Cc1nc(NC(=O)CCl)sc1C(=O)N(C)C	9	4	0	17	0
CC(C)(O)C#Cc1ccc([C@@H]2[C@H]3CN(S(C)(=O)=O)CCCCN3[C@H]2CO)cc1	8	/	/	/	0
Cc1ccc(CNC(=O)c2cccc3c2C(=O)c2ccc(N4CCCCC4)cc2S3(=O)=O)cc1	-3	-41	-4	/	0
O=c1oc2c3c4c(cc2s1)CCCN4CCC3	2	-4	/	/	/
O=C(C[C@H]1CC[C@H]2[C@@H](COC[C@@H](O)CN2S(=O)(=O)c2ccc(F)cc2)O1)N[C@H]1CCN(Cc2ccccc2)C1	-10	/	-1	-2	0
COc1ccc(CCNS(=O)(=O)c2cc3c4c(c2)CCN4C(=O)CC3)cc1OC	1	-5	-1	-6	0
C[C@@H]1CN([C@H](C)CO)C(=O)c2cc(NC(=O)c3ccccc3)ccc2O[C@@H](C)CCCCO[C@@H]1CN(C)S(C)(=O)=O	/	/	0	0	0
COc1cccc(C#Cc2ccc([C@@H]3[C@@H](C#N)N(C(=O)C4CC4)[C@H]3CO)cc2)c1	-9	/	-1	26*	0
Cc1ccccc1-c1cnc(C(O)c2cccc(C)c2C)[nH]1 (stereo not drawn)	0	-4	2	21*	0
SMILES	FN deposition inh	CaV13 ICDI inh	CASP6 VEID inh	DENV2 CPE	XiGFP reactiv
COCC(=O)N1C[C@@H]2[C@H](c3ccccc31)[C@@H](CO)N2C(=O)c1ccccc1F	-4	/	1	41*	0
O=C(c1cccc(F)c1)N1CC2(C1)[C@@H](c1ccccc1)[C@H](CO)N2C(=O)C1CCCC1	-1	/	/	/	0
COc1ccc(S(=O)(=O)N(C)C[C@H]2Oc3ccc(NC(=O)Nc4ccc(F)cc4)cc3CC(=O)N([C@@H](C)CO)C[C@H]2C)cc1	/	/	/	23*	1
CCCNC(=O)NC[C@@H]1[C@@H](c2ccc(C3=CCCC3)cc2)[C@@H](CO)N1C(=O)CC	-8	/	-13	116*	0
COc1ccc(CN2C(=O)CCC2(C)c2nnnn2Cc2ccccc2)cc1 (stereo not drawn)	10	-10	15	85*	0
O=C1NC2=C(C(=O)CCC2)C(c2ccc([N+](=O)[O-])cc2)N1 (stereo not drawn)	-1	-4	/	-2	0
CC(C)(C)N1C(=O)c2ccc(C(=O)Nc3ccc(O)cc3)cc2C1=O	-5	-5	3	54*	0
C[C@H](CO)N1C[C@H](C)[C@@H](CN(C)C(=O)Nc2cccc3ccccc23)Oc2ccc(NC(=O)C3CCCCC3)cc2CC1=O	4	/	/	6	-1
CO[C@H]1CN(C)C(=O)c2cc(NS(=O)(=O)c3ccccc3)ccc2OC[C@@H](C)N(C)C[C@@H]1C	2	/	/	/	0
O=C(Nc1ccc(F)cc1)N1CCN(C(=O)C2CCCO2)CC1 (stereo not drawn)	-2	-3	82*	0	0
COCC(=O)N1[C@H](CO)[C@H]2c3ccccc3N(C(=O)c3cccnc3)C[C@H]21	-1	/	-2	59*	0
C/C=C/c1cnc2c(c1)C(=O)N([C@@H](C)CO)C[C@@H](C)[C@H](CN(C)C(=O)Cc1ccccc1)O2	/	/	3	2	1
C[C@H](CO)N1C[C@H](C)[C@H](CN(C)C(=O)Cc2cccnc2)Oc2ncc(-c3cncnc3)cc2C1=O	1	/	-3	-3	-1
C[C@@H]1CN([C@H](C)CO)S(=O)(=O)c2ccc(C#Cc3ccccn3)cc2O[C@H]1CN(C)C(=O)C1CC1	-19	/	0	-8	0
CCC(=O)N1CC2(C1)[C@@H](c1ccccc1)[C@H](CO)N2C(=O)c1cccnc1	/	/	-2	72*	0
COC(=O)C[C@@H]1CC[C@@H]2[C@H](COc3ccc(NC(=O)NCc4ccccc4)cc3C(=O)N2C)O1	-18	/	/	/	0
CN(CC(=O)Nc1ccc(F)cc1)C(=O)COC(=O)c1nc(Cl)ccc1Cl	4	-7	-4	73*	0
O=C(COC(=O)CSc1ccc(Br)cc1)NCc1ccco1	-10	-6	-47	9	0
CC(Sc1nc2ccc(C(=O)c3ccccc3)cc2[nH]1)C(=O)O (stereo not drawn)	1	-19	0	1	0

Assay outcomes: PubChem, Broad Institute
